From ChEMBL document CHEMBL4261491, “Synthesis and synergistic antifungal effects of monoketone derivatives of curcumin against fluconazole-resistant Candida spp” (Medchemcomm, 2017)
Values after ≈ are worked out from the molar mass of the structure shown. Active and inactive are the calls of the source. No cut-off for these calls is given here.

Key:
[1] = test system: Pichia kudriavzevii; assay: Antifungal activity against fluconazole-resistant Candida krusei clinical isolate 2159 by broth microdilution method; type: functional
Procedure, shortened: (§1)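 Broth microdilution per CLSI/NCCLS M27-A2 against FLC-resistant clinical isolates. MIC80 read for each compound alone and with fluconazole at 8.0 μg ml–1. C. albicans ATCC 90028 served as quality control. Curcumin was the positive control.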

[2] = test system: Candida albicans; assay: Antifungal activity against fluconazole-resistant Candida albicans clinical isolate 103 by broth microdilution method; type: functional; procedure, shortened: as §1
[3] = test system: Candida tropicalis; assay: Antifungal activity against fluconazole-resistant Candida tropicalis clinical isolate 087 by broth microdilution method; type: functional; procedure, shortened: as §1
[4] = test system: Candida albicans; assay: Antifungal activity against fluconazole-resistant Candida albicans clinical isolate 103 in presence of 8 ug/ml fluconazole by broth microdilution method; type: functional; procedure, shortened: as §1
[5] = test system: Candida tropicalis; assay: Antifungal activity against fluconazole-resistant Candida tropicalis clinical isolate 087 in presence of 8 ug/ml fluconazole by broth microdilution method; type: functional; procedure, shortened: as §1
[6] = test system: Pichia kudriavzevii; assay: Antifungal activity against fluconazole-resistant Candida krusei clinical isolate 2159 in presence of 8 ug/ml fluconazole by broth microdilution method; type: functional; procedure, shortened: as §1
[7] = test system: Candida tropicalis; assay: Antifungal activity against fluconazole-resistant Candida tropicalis clinical isolate 087 at 64 ug/ml after 16 hrs by turbidity method; type: functional, organism-based
Procedure, shortened: (§2)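 C. tropicalis 087 at 10^4 CFU ml–1 in RPMI 1640 in glass tubes. Compound (0–128 μg ml–1) and fluconazole (0–2 μg ml–1) were added alone or in combination. Tubes were shaken at 200 rpm at 30 °C for 16 h, and turbidity was inspected visually and photographed.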

[8] = test system: Candida tropicalis; assay: Synergistic antifungal activity against fluconazole-resistant Candida tropicalis clinical isolate 087 at 4 ug/ml after 16 hrs in presence of fluconazole by turbidity method; type: functional, organism-based; procedure, shortened: as §2
[9] = test system: Candida tropicalis; assay: Antifungal activity against fluconazole-resistant Candida tropicalis clinical isolate 087 assessed as fungal growth inhibition at 64 ug/ml after 48 hrs; type: functional, organism-based
Procedure, shortened: (§3)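 C. tropicalis 087 was grown in RPMI 1640 at 30 °C for 48 h with fluconazole (0.25, 0.5, 1 μg ml–1) or compound (64, 128 μg ml–1), alone or combined. OD630 was read every 8 h to build growth curves. Three independent experiments, means ± SD.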

[10] = test system: Candida tropicalis; assay: Fungicidal activity against fluconazole-resistant Candida tropicalis clinical isolate 087 at 128 ug/ml after 48 hrs; type: functional, organism-based; procedure, shortened: as §3
[11] = test system: Candida tropicalis; assay: Antifungal activity against fluconazole-resistant Candida tropicalis clinical isolate 087 assessed as apoptosis at 128 ug/ml after 48 hrs; type: functional, organism-based
[12] = test system: Candida tropicalis; assay: Synergistic fungicidal activity against fluconazole-resistant Candida tropicalis clinical isolate 087 at 64 to 128 ug/ml after 48 hrs in presence of 1 ug/ml fluconazole; type: functional, organism-based; procedure, shortened: as §3
[13] = test system: Candida tropicalis; assay: Antifungal activity against fluconazole-resistant Candida tropicalis clinical isolate 087 assessed as fungus with permeabilized membrane at 32 ug/ml after 12 hrs by propidium iodide staining-based flow cytometry (reference value: 7.22%); type: functional
[14] = test system: Candida tropicalis; assay: Synergistic antifungal activity against fluconazole-resistant Candida tropicalis clinical isolate 087 assessed as fungus with permeabilized membrane at 32 ug/ml after 12 hrs in presence of 2 ug/ml fluconazole by propidium iodide staining-based flow cytometry (reference value: 7.22%); type: functional
[15] = Cytotoxicity against HUVEC assessed as cell viability at 32 ug/ml after 24 hrs by MTT assay relative to control; type: cell-based; details: human, HUVEC cells; read-out: Activity
Procedure, shortened: (§4)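 HUVECs grown in DMEM with 10% FCS and 100 μg ml–1 streptomycin, 5% CO2, 37 °C. Cells exposed to compounds at 16 and 32 μg ml–1 for 24 h, then incubated with MTT solution (5 mg ml–1) for 3 h. Optical density read at 570 nm. Viability expressed as percentage relative to drug-free control.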

[16] = Cytotoxicity against HUVEC assessed as cell viability at 16 ug/ml after 24 hrs by MTT assay relative to control; type: cell-based; details: human, HUVEC cells; read-out: Activity; procedure, shortened: as §4
[17] = test system: Candida tropicalis; assay: Antifungal activity against fluconazole-resistant Candida tropicalis clinical isolate 087 at 1 ug/ml after 16 hrs by turbidity method; type: functional, organism-based; procedure, shortened: as §2
[18] = test system: Candida tropicalis; assay: Antifungal activity against fluconazole-resistant Candida tropicalis clinical isolate 087 assessed as fungal growth inhibition at 0.5 ug/ml after 48 hrs; type: functional, organism-based; procedure, shortened: as §3
[19] = test system: Candida tropicalis; assay: Antifungal activity against fluconazole-resistant Candida tropicalis clinical isolate 087 assessed as fungus with permeabilized membrane at 2 ug/ml after 12 hrs by propidium iodide staining-based flow cytometry (reference value: 7.22%); type: functional

O=C(/C=C/c1ccc(O)c(O)c1)/C=C/c1ccc(O)c(O)c1 gave an MIC80 [1] of 64 µg/mL (≈ 215 µM), an MIC80 [2] of 64 µg/mL (≈ 215 µM) and an MIC80 [3] of 64 µg/mL (≈ 215 µM). For the same compound, the “fractional inhibitory concentration index (FICI)” value [4] was 0.125, the MIC80 ([4]; Candida albicans, isolate 103) was 4 µg/mL and the “fractional inhibitory concentration index (FICI)” value [5] was 0.125. For the same compound, the MIC80 ([5]; Candida tropicalis, isolate 087) was 4 µg/mL, the “fractional inhibitory concentration index (FICI)” value [6] was 0.188 and the MIC80 ([6]; Pichia kudriavzevii, isolate 2159) was 8 µg/mL. For the same compound, the Activity [7] was “Active”, the Activity [8] was “Active” and the “growth inhibition (GI)” value [9] was “Active”. For the same compound, the Activity [10] was “Active”, the Activity [11] was “Active” and the Activity [12] was “Active”. For the same compound, the Activity [13] was 20.92%, the Activity [14] was 72.79% and the viability at 24 h, 32 ug/ml [15] was 75%. For the same compound, the viability at 24 h, 16 ug/ml [16] was 91%.

OC(Cn1cncn1)(Cn1cncn1)c1ccc(F)cc1F [FLUCONAZOLE] gave an MIC80 [1] of 128 µg/mL (≈ 418 µM), an MIC80 [2] of 128 µg/mL (≈ 418 µM) and an MIC80 [3] of 128 µg/mL (≈ 418 µM). For the same compound, the Activity [17] was “inactive”, the “growth inhibition (GI)” value [18] was “Active” and the Activity [19] was 37.27%.
